In ChEMBL document CHEMBL5370647 (J Med Chem, 2023):
Converted amounts (≈) assume the structure as drawn. The source made the active and inactive calls. The calls are words filed in the database; no cut-off is given here.

Columns and labels:
[1] = tested on: Mycobacterium tuberculosis; test: Antitubercular activity against Mycobacterium tuberculosis H37Rv constitutively expressing GFP assessed as inhibition of bacterial growth at 20 uM incubated for 7 days by fluorescence based analysis; type: functional; conditions: 168 h, time 7 day
[2] = tested on: Mycobacterium tuberculosis; test: Antitubercular activity against replicating Mycobacterium tuberculosis H37Rv constitutively expressing GFP assessed as inhibition of bacterial growth under normoxia conditions incubated for 3 weeks by spot assay; type: functional; conditions: 504 h
[3] = tested on: Mycobacterium tuberculosis; test: Antitubercular activity against non-replicating Mycobacterium tuberculosis H37Rv constitutively expressing GFP assessed as inhibition of bacterial growth incubated for 7 days under hypoxic condition followed by incubation in aerobic conditions for 1 to 5 days by spot assay; type: functional; conditions: time 8-12 day
[4] = tested on: Mycobacterium tuberculosis; test: Antitubercular activity against non-replicating Mycobacterium tuberculosis H37Rv expressing luxCDAB assessed as inhibition of bacterial growth incubated for 7 days under hypoxia conditions followed by incubation in normoxia conditions for 5 days by luminescence based analysis; type: functional; conditions: 288 h, time 12 day
TGF-beta receptor type-1 = target: T1, TGF-beta receptor type-1 (Homo sapiens, UniProt P36897); test: Binding affinity to wild type human partial length TGFBR1 (D179 to M503 residues) expressed in bacterial expression system by KINOMEscan assay
T1 sequence (P36897 whole entry): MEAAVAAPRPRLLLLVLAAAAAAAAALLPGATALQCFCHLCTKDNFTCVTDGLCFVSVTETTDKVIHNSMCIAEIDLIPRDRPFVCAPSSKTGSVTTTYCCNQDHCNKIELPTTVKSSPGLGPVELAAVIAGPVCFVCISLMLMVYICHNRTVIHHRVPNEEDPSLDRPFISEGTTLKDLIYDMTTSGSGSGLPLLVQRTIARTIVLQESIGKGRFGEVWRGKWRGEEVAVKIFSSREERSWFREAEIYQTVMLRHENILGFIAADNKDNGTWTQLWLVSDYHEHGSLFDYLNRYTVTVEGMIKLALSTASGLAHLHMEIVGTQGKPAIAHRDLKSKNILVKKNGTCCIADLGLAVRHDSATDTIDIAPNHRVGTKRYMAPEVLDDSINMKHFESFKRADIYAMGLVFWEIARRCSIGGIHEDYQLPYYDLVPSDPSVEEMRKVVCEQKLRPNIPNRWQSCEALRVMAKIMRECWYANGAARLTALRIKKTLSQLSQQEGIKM

[5] = Metabolic stability of the compound in CD-1 mouse liver microsomes assessed as parent compound remaining at 5 uM preincubated for 5 mins followed by NADPH addition and measured after 30 mins by LC-TOF/MS analysis; type: ADME, Microsome; conditions: time 35 min, read-out: Stability
In short: (§1)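 Mouse liver microsomes incubated with compound in the presence of NADPH. Read-out is % parent compound remaining after 30 min.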

[6] = Metabolic stability of the compound in CD-1 mouse liver microsomes at 5 uM by LC-TOF/MS analysis; type: ADME, Microsome; in short: as §1
[7] = AUC(last) in CD-1 mouse at 10 mg/kg, po by LC/MS/MS analysis; type: ADME, organism-based; set-up: dose 10 mg/kg, route po; conditions: in vivo
In short: (§2)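 CD1 mice dosed orally at 10 mg/kg (snapshot PK study). Plasma levels followed over 5 h by LC/MS/MS. T1/2, Cmax and AUC_last derived from the plasma profile.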

[8] = Half life in CD-1 mouse at 10 mg/kg, po by LC/MS/MS analysis; type: ADME, organism-based; conditions: in vivo; in short: as §2
[9] = Cmax in CD-1 mouse at 10 mg/kg, po by LC/MS/MS analysis; type: ADME, organism-based; set-up: dose 10 mg/kg, route po; conditions: in vivo; in short: as §2
[10] = Oral bioavailability in CD-1 mouse at 10 mg/kg by LC/MS/MS analysis; type: ADME, organism-based; conditions: in vivo
In short: (§3)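 Full PK study in CD1 mice at 10 mg/kg given by oral, intravenous and intraperitoneal routes. Plasma levels monitored over 8 h by LC/MS/MS.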

[11] = Volume of distribution in CD-1 mouse at 10 mg/kg by LC/MS/MS analysis; type: ADME, organism-based; conditions: in vivo; in short: as §3
[12] = Bioavailability in CD-1 mouse at 10 mg/kg, ip by LC/MS/MS analysis; type: ADME, organism-based; conditions: in vivo; in short: as §3
[13] = tested on: Mycobacterium tuberculosis; test: Antitubercular activity against RIF/INH-tolerant persistent Mycobacterium tuberculosis H37Rv assessed as reduction of viable bacteria at 4.9 uM incubated for 14 days followed by drug wash-out and measured after 21 days; type: functional, organism-based; conditions: time 14.0 day
In short: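 Static at 37 °C for 14 days, washed twice, resuspended in fresh 7H9 and recovered for 28 days. CFU plated 21 and 28 days after drug removal.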

Structure (SMILES)	inhibition at 20 µM [1]	MIC50 [2]	MIC90 [2]	MIC90 [3]	MIC50 [4]	MIC90 [4]	Kd (TGF-beta receptor type-1)	remaining at 0.5 h, 5 µM [5]	Stability [6]	AUClast [7]	t1/2 [8]	Cmax [9]	bioavailability [10]	Vd [11]	bioavailability [12]	Activity [13]
Cc1cccc(-c2nc(Nc3ccncc3)c3ccccc3n2)n1	> 90%	16 µM (≈ 5.01 µg/mL)	20 µM (≈ 6.27 µg/mL)	1 µM (≈ 0.313 µg/mL)	< 0.3 µM	0.3 µM (≈ 0.094 µg/mL)	10 nM	14%	Stable	75 ng·h/mL	1.8 h	60 ng/mL				
Cc1cccc(-c2nc(Nc3ccncc3)c3ccn(C)c3n2)n1					< 1 µM	< 1 µM		39%	Stable	640 ng·h/mL	1.9 h	280 ng/mL	25%	4.65 L/kg	65%	
CC[C@@H](CO)NCCN[C@@H](CC)CO																inactive
